In ChEMBL document CHEMBL1125258, “Topographically designed analogues of [D-Pen,D-Pen5]enkephalin” (J Med Chem, 1991):

Species: Cavia porcellus
Test: Percent maximal inhibition (Emax) was measured using guinea pig ileum assay (GPI).
Format: functional
C[C@H](c1ccccc1)[C@H]1NC(=O)CNC(=O)[C@H](NC(=O)[C@@H](N)Cc2ccc(O)cc2)C(C)(C)SSC(C)(C)[C@H](C(=O)O)NC1=O was tested, and the E max was 100%.
C[C@H](c1ccc([N+](=O)[O-])cc1)[C@@H]1NC(=O)CNC(=O)[C@H](NC(=O)[C@@H](N)Cc2ccc(O)cc2)C(C)(C)SSC(C)(C)[C@H](C(=O)O)NC1=O [listing 1 of 2 here] gave an E max of 74%.
Compound C[C@@H](c1ccccc1)[C@H]1NC(=O)CNC(=O)[C@H](NC(=O)[C@@H](N)Cc2ccc(O)cc2)C(C)(C)SSC(C)(C)[C@H](C(=O)O)NC1=O has an E max of 100%.
C[C@@H](c1ccc([N+](=O)[O-])cc1)[C@H]1NC(=O)CNC(=O)[C@H](NC(=O)[C@@H](N)Cc2ccc(O)cc2)C(C)(C)SSC(C)(C)[C@H](C(=O)O)NC1=O [listing 1 of 2 here] gave an E max of 66%.
With C[C@H](c1ccccc1)[C@@H]1NC(=O)CNC(=O)[C@H](NC(=O)[C@@H](N)Cc2ccc(O)cc2)C(C)(C)SSC(C)(C)[C@H](C(=O)O)NC1=O (stereo in doubt; 4) the E max was 56%.
C[C@H](c1ccc([N+](=O)[O-])cc1)[C@H]1NC(=O)CNC(=O)[C@@H](NC(=O)[C@@H](N)Cc2ccc(O)cc2)C(C)(C)SSC(C)(C)[C@@H](C(=O)O)NC1=O (stereo in doubt; 6) gave an E max of 73%.

The compounds below were run against T1, Mu-type opioid receptor (Rattus norvegicus, UniProt P33535) (assay: Inhibitory activity measured against [3H]CTOP (Opioid receptor mu 1) in rat brain using radioreceptor binding assays.).
T1 sequence (P33535 whole entry): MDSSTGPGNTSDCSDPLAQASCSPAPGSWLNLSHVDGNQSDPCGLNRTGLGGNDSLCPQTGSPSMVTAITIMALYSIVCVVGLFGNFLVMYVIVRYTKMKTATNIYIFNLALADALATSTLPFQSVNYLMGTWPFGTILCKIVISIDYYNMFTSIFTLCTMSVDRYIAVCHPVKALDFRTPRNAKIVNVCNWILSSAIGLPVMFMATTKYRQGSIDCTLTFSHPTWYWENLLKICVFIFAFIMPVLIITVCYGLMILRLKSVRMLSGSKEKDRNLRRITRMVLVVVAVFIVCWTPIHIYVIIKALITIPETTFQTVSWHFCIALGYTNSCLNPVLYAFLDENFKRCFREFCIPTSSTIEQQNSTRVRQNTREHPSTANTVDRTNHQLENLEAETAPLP
Format: tissue-based
Method in brief: (§1)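 Male Sprague-Dawley rat whole brain minus cerebellum, homogenised and washed three times (30 min at 25 °C in 50 mM Tris) to remove endogenous opioids. Homogenate at 0.5% final was incubated with 0.5 nM [3H]CTOP in 50 mM Tris-HCl pH 7.4 containing 5 mM MgCl2 and BSA 1 mg/mL for 120 min at 25 °C. Nonspecific binding was defined with 1 μM naltrexone. Bound ligand was collected by filtration and counted by scintillation; duplicates, 2–4 experiments.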
With C[C@H](c1ccc([N+](=O)[O-])cc1)[C@@H]1NC(=O)CNC(=O)[C@H](NC(=O)[C@@H](N)Cc2ccc(O)cc2)C(C)(C)SSC(C)(C)[C@H](C(=O)O)NC1=O [listing 2 of 2 here] the IC50 was 105 nM.
Compound C[C@@H](c1ccc([N+](=O)[O-])cc1)[C@H]1NC(=O)CNC(=O)[C@H](NC(=O)[C@@H](N)Cc2ccc(O)cc2)C(C)(C)SSC(C)(C)[C@H](C(=O)O)NC1=O [listing 2 of 2 here] has an IC50 of 1020 nM.
C[C@H](c1ccc([N+](=O)[O-])cc1)[C@H]1NC(=O)CNC(=O)[C@@H](NC(=O)[C@@H](N)Cc2ccc(O)cc2)C(C)(C)SSC(C)(C)[C@@H](C(=O)O)NC1=O (stereo in doubt; 6) was tested, and the IC50 was 2200 nM.
For C[C@H](c1ccc([N+](=O)[O-])cc1)[C@H]1NC(=O)CNC(=O)[C@@H](NC(=O)[C@@H](N)Cc2ccc(O)cc2)C(C)(C)SSC(C)(C)[C@@H](C(=O)O)NC1=O (stereo in doubt; 7), the IC50 was > 10000 nM.

Each compound was assayed against Delta-type opioid receptor (Mus musculus, UniProt P32300) (assay: Inhibitory activity measured against Opioid receptor delta 1 using mouse vas deference assay (MVD).).
Chain of Delta-type opioid receptor (Mus musculus, UniProt P32300) (P32300 whole entry): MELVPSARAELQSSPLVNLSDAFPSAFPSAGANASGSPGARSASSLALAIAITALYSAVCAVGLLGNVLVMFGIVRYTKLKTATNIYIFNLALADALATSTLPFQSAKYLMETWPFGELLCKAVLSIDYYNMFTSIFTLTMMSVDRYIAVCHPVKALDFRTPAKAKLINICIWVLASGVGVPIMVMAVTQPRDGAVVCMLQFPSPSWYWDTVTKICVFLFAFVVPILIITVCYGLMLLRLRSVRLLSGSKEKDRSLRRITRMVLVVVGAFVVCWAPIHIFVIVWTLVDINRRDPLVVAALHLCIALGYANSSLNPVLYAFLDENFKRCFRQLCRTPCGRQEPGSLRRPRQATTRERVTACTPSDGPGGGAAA
Method in brief: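 Vas deferens from male ICR mice (25–30 g) in magnesium-free oxygenated Krebs bicarbonate at 37 °C under 0.5 g tension. Electrical stimulation at 0.1 Hz with 2.0-ms pulses at supramaximal voltage. Agonist contact was 3 min.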
For C[C@H](c1ccc([N+](=O)[O-])cc1)[C@@H]1NC(=O)CNC(=O)[C@H](NC(=O)[C@@H](N)Cc2ccc(O)cc2)C(C)(C)SSC(C)(C)[C@H](C(=O)O)NC1=O [listing 2 of 2 here], the IC50 was 27 nM.
C[C@@H](c1ccc([N+](=O)[O-])cc1)[C@H]1NC(=O)CNC(=O)[C@H](NC(=O)[C@@H](N)Cc2ccc(O)cc2)C(C)(C)SSC(C)(C)[C@H](C(=O)O)NC1=O [listing 2 of 2 here] gave an IC50 of 1790 nM.
C[C@H](c1ccc([N+](=O)[O-])cc1)[C@H]1NC(=O)CNC(=O)[C@@H](NC(=O)[C@@H](N)Cc2ccc(O)cc2)C(C)(C)SSC(C)(C)[C@@H](C(=O)O)NC1=O (stereo in doubt; 6) showed an IC50 of 4.59 nM.
With C[C@H](c1ccc([N+](=O)[O-])cc1)[C@H]1NC(=O)CNC(=O)[C@@H](NC(=O)[C@@H](N)Cc2ccc(O)cc2)C(C)(C)SSC(C)(C)[C@@H](C(=O)O)NC1=O (stereo in doubt; 7) the IC50 was 630 nM.

The compounds below were run against T2, Delta-type opioid receptor (Rattus norvegicus, UniProt P33533) (assay: Inhibitory activity measured against [3H]DPDPE (Opioid receptor delta 1 ligand) in rat brain using radioreceptor binding assays.).
T2 sequence (P33533 whole entry): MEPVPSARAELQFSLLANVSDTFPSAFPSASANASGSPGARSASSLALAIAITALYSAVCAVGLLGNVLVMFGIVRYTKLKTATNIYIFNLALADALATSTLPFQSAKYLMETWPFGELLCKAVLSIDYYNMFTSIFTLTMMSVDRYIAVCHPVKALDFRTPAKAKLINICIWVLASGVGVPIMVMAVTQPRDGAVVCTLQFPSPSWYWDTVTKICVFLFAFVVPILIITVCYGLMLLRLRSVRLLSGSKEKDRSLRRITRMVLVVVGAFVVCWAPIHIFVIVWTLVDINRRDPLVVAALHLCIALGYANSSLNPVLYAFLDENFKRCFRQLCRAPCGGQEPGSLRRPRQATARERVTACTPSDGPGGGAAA
Format: tissue-based
Method in brief: (§2)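 Male Sprague-Dawley rat brain membranes (minus cerebellum), washed three times to remove endogenous opioids. Specific binding was defined as that displaced by 1 μM naltrexone. Filtration and scintillation counting; duplicates, 2–4 experiments.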
For C[C@H](c1ccc([N+](=O)[O-])cc1)[C@@H]1NC(=O)CNC(=O)[C@H](NC(=O)[C@@H](N)Cc2ccc(O)cc2)C(C)(C)SSC(C)(C)[C@H](C(=O)O)NC1=O [listing 2 of 2 here], the IC50 was 4.2 nM.
Compound C[C@@H](c1ccc([N+](=O)[O-])cc1)[C@H]1NC(=O)CNC(=O)[C@H](NC(=O)[C@@H](N)Cc2ccc(O)cc2)C(C)(C)SSC(C)(C)[C@H](C(=O)O)NC1=O [listing 2 of 2 here] has an IC50 of 222 nM.
For C[C@H](c1ccc([N+](=O)[O-])cc1)[C@H]1NC(=O)CNC(=O)[C@@H](NC(=O)[C@@H](N)Cc2ccc(O)cc2)C(C)(C)SSC(C)(C)[C@@H](C(=O)O)NC1=O (stereo in doubt; 6), the IC50 was 6.89 nM.
Work on C[C@H](c1ccc([N+](=O)[O-])cc1)[C@H]1NC(=O)CNC(=O)[C@@H](NC(=O)[C@@H](N)Cc2ccc(O)cc2)C(C)(C)SSC(C)(C)[C@@H](C(=O)O)NC1=O (stereo in doubt; 7) yielded an IC50 of 226 nM.

These compounds were tested against T1, Mu-type opioid receptor (assay: Binding affinity measured against [3H]CTOP (Opioid receptor mu 1) in rat brain using radioreceptor binding assays.).
Format: tissue-based
Method in brief: as §1
With C[C@H](c1ccc([N+](=O)[O-])cc1)[C@@H]1NC(=O)CNC(=O)[C@H](NC(=O)[C@@H](N)Cc2ccc(O)cc2)C(C)(C)SSC(C)(C)[C@H](C(=O)O)NC1=O [listing 2 of 2 here] the Ki was 24 nM.
C[C@@H](c1ccc([N+](=O)[O-])cc1)[C@H]1NC(=O)CNC(=O)[C@H](NC(=O)[C@@H](N)Cc2ccc(O)cc2)C(C)(C)SSC(C)(C)[C@H](C(=O)O)NC1=O [listing 2 of 2 here] showed a Ki of 240 nM.
Compound C[C@H](c1ccc([N+](=O)[O-])cc1)[C@H]1NC(=O)CNC(=O)[C@@H](NC(=O)[C@@H](N)Cc2ccc(O)cc2)C(C)(C)SSC(C)(C)[C@@H](C(=O)O)NC1=O (stereo in doubt; 6) has a Ki of 530 nM.

What follows are compounds tested against T2, Delta-type opioid receptor (assay: Binding affinity measured against [3H]DPDPE (Opioid receptor delta 1 ligand) in rat brain using radioreceptor binding assays.).
Format: tissue-based
Method in brief: as §2
C[C@H](c1ccc([N+](=O)[O-])cc1)[C@@H]1NC(=O)CNC(=O)[C@H](NC(=O)[C@@H](N)Cc2ccc(O)cc2)C(C)(C)SSC(C)(C)[C@H](C(=O)O)NC1=O [listing 2 of 2 here] was tested, and the Ki was 3.4 nM.
In the case of C[C@@H](c1ccc([N+](=O)[O-])cc1)[C@H]1NC(=O)CNC(=O)[C@H](NC(=O)[C@@H](N)Cc2ccc(O)cc2)C(C)(C)SSC(C)(C)[C@H](C(=O)O)NC1=O [listing 2 of 2 here], the Ki is reported as 180 nM.
With C[C@H](c1ccc([N+](=O)[O-])cc1)[C@H]1NC(=O)CNC(=O)[C@@H](NC(=O)[C@@H](N)Cc2ccc(O)cc2)C(C)(C)SSC(C)(C)[C@@H](C(=O)O)NC1=O (stereo in doubt; 6) the Ki was 5.5 nM.
C[C@H](c1ccc([N+](=O)[O-])cc1)[C@H]1NC(=O)CNC(=O)[C@@H](NC(=O)[C@@H](N)Cc2ccc(O)cc2)C(C)(C)SSC(C)(C)[C@@H](C(=O)O)NC1=O (stereo in doubt; 7) gave a Ki of 180 nM.

These compounds were tested against Mu-type opioid receptor (Cavia porcellus, UniProt P97266) (assay: Inhibitory activity measured against Opioid receptor mu 1 using guinea pig ileum assay (GPI).).
Chain of Mu-type opioid receptor (Cavia porcellus, UniProt P97266) (P97266 whole entry): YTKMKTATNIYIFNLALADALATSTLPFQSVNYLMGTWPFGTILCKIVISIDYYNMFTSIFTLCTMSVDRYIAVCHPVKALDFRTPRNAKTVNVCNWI
Format: tissue-based
Method in brief: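 Longitudinal muscle-myenteric plexus from the ileum of male Hartley guinea pigs (150–400 g) in oxygenated Krebs bicarbonate at 37 °C under 1 g tension. Electrical stimulation at 0.1 Hz with 0.4-ms pulses at supramaximal voltage. Agonist exposure was 3 min, followed by rinse and 8 min re-equilibration. Percent inhibition of contraction was fitted to a logistic equation for IC50; duplicates, 2–4 experiments.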
In the case of C[C@H](c1ccc([N+](=O)[O-])cc1)[C@@H]1NC(=O)CNC(=O)[C@H](NC(=O)[C@@H](N)Cc2ccc(O)cc2)C(C)(C)SSC(C)(C)[C@H](C(=O)O)NC1=O [listing 2 of 2 here], the IC50 is reported as 2.7 µM.
C[C@@H](c1ccc([N+](=O)[O-])cc1)[C@H]1NC(=O)CNC(=O)[C@H](NC(=O)[C@@H](N)Cc2ccc(O)cc2)C(C)(C)SSC(C)(C)[C@H](C(=O)O)NC1=O [listing 2 of 2 here] gave an IC50 of 12.3 µM.
C[C@H](c1ccc([N+](=O)[O-])cc1)[C@H]1NC(=O)CNC(=O)[C@@H](NC(=O)[C@@H](N)Cc2ccc(O)cc2)C(C)(C)SSC(C)(C)[C@@H](C(=O)O)NC1=O (stereo in doubt; 6) showed an IC50 of 25.7 µM.
With C[C@H](c1ccc([N+](=O)[O-])cc1)[C@H]1NC(=O)CNC(=O)[C@@H](NC(=O)[C@@H](N)Cc2ccc(O)cc2)C(C)(C)SSC(C)(C)[C@@H](C(=O)O)NC1=O (stereo in doubt; 7) the IC50 was > 10 µM.
